Bioassay records (PubChem BioAssay)
Compounds with a hit are over-represented: about 4.9% of the library has one in this group of screens.
Lipid droplet: hepatic lipid droplet formation modulation; AML12 mouse hepatocytes, oleate lipid droplets, BODIPY imaging; inhibition, % at 6.5 µM; hit rate 0.4% among 240,000; AID 1656;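 active = lipid droplet intensity inhibited by at least 50%, with more than 500 cells counted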
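material = mouse AML12 hepatocyte cell line, fixed after treatment | also added = 100 µM oleic acid challenge | doses = compound at 6.5 µM only | schedule = overnight exposure | technique = Image-based BODIPY and DAPI two-channel analysis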
CHT PAM: allosteric activators of human choline transporter CHT. hit rate 0.49% among 310,000. B-score at 10 µM. AID 488977. CHT-expressing cells, membrane potential dye, choline EC20; stronger effect = higher value; LV-AA mutant CHT in HEK293 cells;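 active = initial fluorescence not abnormally high and integrated response B-score, plate-corrected, over 3 SD above library mean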
CHT inh: inhibitors of human choline transporter CHT; hit rate 0.86% among 310,000; AID 488975; CHT-expressing cells, membrane potential dye, choline response; stronger effect = lower value; B-score at 10 µM;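 active = B-score over 3 SD under the library average, and starting fluorescence ratio not unusually high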;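 note: choline stimulus applied at its EC90 after an EC20 pre-addition; B-score computed on integrated fluorescence ratio after choline addition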
HSF1 activator: increases HSF-1 driven luciferase reporter signal. NIH3T3-HGL HSF-1 luciferase reporter, MG132, 8 h; 100% = twice DMSO control signal. activation, % at 9 µM. hit rate 1.7% among 300,000. AID 504408;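 active = mean replicate activation of at least 50% with a set share of replicates each reaching 50%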
PHOSPHO1 block: inhibitors of human PHOSPHO1 phosphatase | recombinant PHOSPHO1, absorbance phosphatase assay | inhibition, % at 13.3 µM | hit rate 1.1% among 290,000 | AID 1565; in the data active = inhibition above about 60%
Target sequence (Q8TCT1 whole entry, looked up): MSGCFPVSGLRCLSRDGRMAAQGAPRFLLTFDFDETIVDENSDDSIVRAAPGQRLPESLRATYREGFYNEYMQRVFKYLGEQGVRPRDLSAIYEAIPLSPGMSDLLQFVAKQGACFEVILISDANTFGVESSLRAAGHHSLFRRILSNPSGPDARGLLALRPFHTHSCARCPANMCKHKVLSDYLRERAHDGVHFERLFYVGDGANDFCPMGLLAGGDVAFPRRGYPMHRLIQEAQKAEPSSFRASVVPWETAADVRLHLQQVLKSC
HSF1 inh: HSF1 inhibition; NIH3T3-HGL HSE-luciferase, MG132-induced, luminescence 8 h; stronger effect = lower value; AID 2098; hit rate 0.77% among 300,000; activity change, negative = inhibition, % at 7.5 µM (by protocol);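 active = more than half of replicate wells show activity change below -50%, luminescence cut by over half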;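 note: luciferase reports HSF-1 transcriptional activity via heat shock element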
CHT inh conf: human CHT inhibition, confirmatory screen; shares compounds with CHT inh; CHT-expressing cells, choline membrane potential dye; LV-to-AA substituted CHT, HEK293 cells; CHT activity remaining % of control (stronger effect = lower value), % at 10 µM; hit rate 70% among 2,400; AID 493221;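 active = choline transporter activity left, mean of duplicates at 10 µM, below buffer-only control mean minus 3 SD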;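 note: depolarization triggered by choline at its EC90 following an EC20 pre-addition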
HEK293 CHT ctr: CHT inhibitor counter-screen hit in parental HEK293 cells | shares compounds with CHT inh | membrane potential dye, choline response; active = decrease or increase beyond buffer ±3SD | membrane potential ratio readout (active if shifted either direction beyond buffer ±3SD; no single direction) at 10 µM | hit rate 4% among 2,400 | AID 493222;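 note: parental cells lack the transporter so any hit is non-specific; ratio is peak minus trough fluorescence over baseline after EC90 choline challenge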
Numbers stand for hits; i = inactive; ? = inconclusive; nt = no result shown.

SMILES	Lipid droplet	CHT PAM	CHT inh	HSF1 activator	PHOSPHO1 block	HSF1 inh	CHT inh conf	HEK293 CHT ctr
COc1cc(-c2nc3cnccn3c2Nc2ccc(C)cc2)ccc1O	i	i	i	i	i	i	nt	nt
Cc1ccc(SCCNC(=O)CN(c2ccc3c(c2)OCO3)S(C)(=O)=O)cc1	i	i	i	i	i	i	nt	nt
Cc1ccc2ncnc(Oc3ncccc3[N+](=O)[O-])c2c1	i	i	i	i	i	i	nt	nt
O=C(Nc1ncc([N+](=O)[O-])s1)C1CC(=O)N(c2ccc(F)cc2)C1 (configuration not stated)	i	i	-6.66	i	i	i	39.9%	i
COc1ccccc1NC(=O)C(C)OC(=O)COc1cccc2c1OC(C)(C)C2 (configuration not stated)	nt	i	i	i	nt	i	nt	nt
c1cncc(CSc2nnc(-c3cccnc3)n2Cc2ccco2)c1	nt	nt	nt	i	i	i	nt	nt
O=S(=O)(c1cccs1)N1CCN(Cc2cccc(F)c2)CC1	i	i	i	i	nt	i	nt	nt
CC1=CC(=O)C(C(C)C)=C/C1=N/OS(=O)(=O)c1ccccc1	i	i	-9.6	83.0	i	i	64.1%	i
N#C/C(=C(/O)c1ccccc1F)c1nc2cc(C(F)(F)F)ccc2s1	i	i	-5.5	nt	i	nt	48%	i
COc1ccc(Nc2ccccc2C(=O)O)cc1	i	i	i	i	i	i	nt	nt
COc1cccc(N2C(=O)N(c3ccccc3)C3CS(=O)(=O)CC32)c1 (configuration not stated)	nt	i	-4.95	i	i	-83.8	70.2%	i
CCOC(=O)C1(CCOc2ccccc2)CCN(Cc2ccc(C)o2)CC1	i	i	i	i	i	i	nt	nt
Cc1cc(C)c(S(=O)(=O)N2CCN(c3nc4c(c(=O)n(C)c(=O)n4C)n3C)CC2)c(C)c1	nt	nt	nt	nt	i	nt	nt	nt
Cc1ccc(NC(=O)c2ccccc2NS(=O)(=O)c2ccc(Cl)s2)cc1S(=O)(=O)N1CCOCC1	i	i	-11	i	i	i	40%	i
S=C(NCC1CCCO1)Nc1cc(Cl)c(Cl)cc1Cl (configuration not stated)	i	i	-9.9	i	i	i	41%	i
O=C(CN1C(=O)NC2NC(=O)NC21)NN=C1CCCC1 (configuration not stated)	i	i	-20.2	i	i	i	i	i
CS(=O)(=O)Nc1ccccc1C(=O)NCCSc1ccccc1	i	i	-6.5	i	i	i	71%	i
CC(C)Cn1c(N)c(C(=O)COC(=O)CCNS(=O)(=O)c2ccccc2)c(=O)n(C)c1=O	nt	i	-6.3	i	nt	i	38%	i
O=Cc1cc(N=Nc2ccc(S(=O)(=O)O)cc2)ccc1O	nt	i	i	i	nt	i	nt	nt
Cc1ccc(OCC(=O)NNC(=S)NC(=O)C(C)(C)C)c(Br)c1	i	i	-10	i	i	i	55%	i
CCCCn1c(SCC(=O)N2CCN(c3ccccc3)CC2)nc2ccsc2c1=O	nt	i	-5.7	i	78	i	i	i
O=C(Cn1c2c(sc1=O)C1c3ccccc3OCC1CS2)Nc1ccc(Cl)c(Cl)c1 (configuration not stated)	i	i	i	i	i	i	nt	nt
CC1Cc2ccccc2N1C(=O)CCS(=O)(=O)c1ccc2c(c1)NC(=O)CS2 (configuration not stated)	i	i	-5	i	i	i	i	i
Cc1nc([N+](=O)[O-])c(Br)n1CC(=O)c1ccc(Cl)cc1	i	i	i	i	i	i	nt	nt
N#Cc1nc(COc2ccc(F)cc2)oc1N1CCCC1	i	i	i	i	i	i	nt	nt
SMILES	Lipid droplet	CHT PAM	CHT inh	HSF1 activator	PHOSPHO1 block	HSF1 inh	CHT inh conf	HEK293 CHT ctr
Cc1ccc(N/N=C(\C#N)C(=N)N2CCCCCC2)cc1	i	i	i	i	i	i	nt	nt
C=CCc1cccc2cc(C(=O)Nc3ccc(F)cc3)c(=O)oc12	i	i	i	i	i	?	nt	nt
Oc1c(Br)cc(Br)cc1C=NCc1ccc(F)cc1	i	i	-7.1	i	i	i	57%	i
CC(=O)Oc1cccc(/C=c2\sc3nc(-c4ccco4)nn3c2=O)c1	i	i	i	i	i	i	nt	nt
Cc1ccc(-c2cc(C(=O)NCCCn3ccnc3)c3cc(Br)ccc3n2)o1	i	i	-9.2	nt	i	nt	24%	i
O=C(CSc1nnc(-c2ccncc2)n1Cc1ccco1)c1ccc(Cl)cc1	i	i	-5.8	?	i	i	70%	i
CCN(C(=O)COC(=O)c1cc(-c2ccccc2)nc2c1c(C)nn2-c1ccccc1)C1CCS(=O)(=O)C1 (configuration not stated)	i	i	i	i	i	i	nt	nt
COc1cc([N+](=O)[O-])ccc1-c1ccc(/C=N\n2cnnc2)o1	i	i	i	i	i	i	nt	nt
CC1CCCC(C)N1CCCNC(=O)CN1C(=O)c2cccnc2Oc2ccc(Cl)cc21 (configuration not stated)	i	i	-7.1	i	i	i	19%	i
CC(C)CN(C(=O)CC(C)c1ccccc1)c1c(N)n(Cc2ccccc2)c(=O)[nH]c1=O (configuration not stated)	nt	i	i	i	nt	i	nt	nt
CCC(OC(=O)C(C)N1C(=O)C(=O)c2ccccc21)C(=O)Nc1ccccc1OC (configuration not stated)	i	nt	nt	i	i	i	nt	nt
CCCN(CC(=O)Nc1ccc(F)c(F)c1F)C(=O)Cn1c(=O)cnc2ccccc21	nt	i	-11	i	nt	i	8.6%	i
COCC1CCCCN1C(=O)c1ccc(OC)c(OC2CCN(C(C)C)CC2)c1 (configuration not stated)	i	i	i	i	i	i	nt	nt
N#C/C(=N\Nc1ccc(F)cc1)C(=O)C1CC1	i	i	-6.2	i	i	i	50%	i
Cc1ccc(O)c(C=Nc2cc(C)ccc2O)c1	i	i	i	i	i	i	nt	nt
O=c1ccc(-c2ccc(S(=O)(=O)NCc3cccc(Br)c3)s2)n[nH]1	i	i	i	i	i	i	nt	nt
CC(OC(=O)CN1C(=O)c2ccccc2C1=O)C(=O)NC1CCCC1 (configuration not stated)	i	i	i	i	i	i	nt	nt
O=C(CSc1nnc(-c2ccc(O)cc2)n1Cc1ccco1)N1CCc2ccccc2C1	nt	i	-5.8	i	i	i	i	i
O=S(=O)(NCc1ccc(Cl)cc1Cl)c1ccc(N2CCOCC2)nc1	i	i	i	i	i	i	nt	nt
Cc1cc(C(=O)CN2C(=O)NC3(CCCCC3)C2=O)c(C)n1Cc1ccc2c(c1)OCO2	nt	i	i	i	i	i	nt	nt
CCOC(=O)C(C)N1CC(=O)N(c2ccccc2)C1=O (configuration not stated)	nt	i	i	i	nt	i	nt	nt
